The list is not random: actives were taken first. Their share in the collection is about 2.6%.
RAD54 branch: blocks human RAD54 Holliday junction branch migration; Q92698; FAM/BHQ fluorescence; inhibition, % at 10.4 µM; hit rate 0.14% among 360,000;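 active = mean normalized replicate activity at least 40 and at least half of replicates scoring 40 or more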;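 also: 0% = median of neutral control wells and 100% = median of positive control wells; inhibitors cause a drop in the FAM fluorescence signal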
RAD52 anneal inh: RAD52 (human) annealing inhibition; P43351; recombinant RAD52 DNA annealing, FRET fluorescence; inhibition, % at 18.7 µM; hit rate 0.46% among 360,000;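 active = every replicate showing at least 50% inhibition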
Ecoli rRNA inh: selective bacterial rRNA inhibition in E. coli; E. coli WT GFP vs humanized-ribosome RFP mutants, fluorescence, 24 h; active compounds read low; DMSO median 0, no signal -100; GFP signal change (wild-type ribosome), % (concentration not given with the values); hit rate 1.6% among 350,000; AID 720706;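 active = significant combined selectivity score with lowered wild-type GFP, culture density cut under 30%, mutant RFP and density less affected; inactive = any of these conditions unmet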
E-selectin induc: E-selectin induction on HUVECs | P16581 | HUVEC E-selectin immunofluorescence imaging; normalized: neutral wells 0, TNF-alpha wells 100 | activation, % at 7.58 µM | hit rate 0.37% among 260,000;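 active = mean E-selectin-positive cell signal at least 10% of the positive control, reached in at least 60% of replicates, without over 20% cell loss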
Target sequence (P16581 whole entry, looked up): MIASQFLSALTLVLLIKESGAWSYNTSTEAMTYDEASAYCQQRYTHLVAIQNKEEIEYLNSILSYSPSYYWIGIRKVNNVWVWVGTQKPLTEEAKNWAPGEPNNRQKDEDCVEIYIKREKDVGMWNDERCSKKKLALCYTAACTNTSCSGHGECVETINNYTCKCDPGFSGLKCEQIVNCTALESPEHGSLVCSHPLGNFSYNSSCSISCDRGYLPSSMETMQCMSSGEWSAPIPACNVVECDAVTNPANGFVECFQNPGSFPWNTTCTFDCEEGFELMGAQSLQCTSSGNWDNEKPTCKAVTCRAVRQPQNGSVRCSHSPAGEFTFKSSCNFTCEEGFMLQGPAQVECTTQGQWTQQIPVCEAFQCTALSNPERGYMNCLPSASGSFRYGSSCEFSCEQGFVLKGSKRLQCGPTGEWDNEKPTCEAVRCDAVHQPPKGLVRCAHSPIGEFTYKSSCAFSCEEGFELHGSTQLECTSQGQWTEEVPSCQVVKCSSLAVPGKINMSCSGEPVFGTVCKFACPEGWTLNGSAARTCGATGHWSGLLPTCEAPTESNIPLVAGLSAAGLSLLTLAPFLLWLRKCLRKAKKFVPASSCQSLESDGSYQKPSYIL
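System: HUVEC / Compound: single concentration / Signal: immunofluorescence imaging / Read-out: percent E-selectin-positive cells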
INS-1E GSIS act: primary screen for activators of insulin secretion dependent on glucose, INS-1E cells, GLuc reporter luminescence; INS-1E GLuc reporter insulin secretion, 2-3 h; activation, % at 16.6 µM; hit rate 0.61% among 370,000;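 active = lowest replicate activation of at least 40%, so every replicate reaches that level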;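 also: 0% = median of neutral control wells and 100% = median of IBMX positive control wells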
MLL AF4-AF9 inh: blocks AF4 peptide binding to human AF9 | AlphaScreen, biotin-AF4 peptide binding to FLAG-AF9 | inhibition, % at 10 µM | hit rate 0.47% among 350,000 | P42568 | AID 651704;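 active = every replicate reaching a set inhibition limit, whatever the replicate mean, cut at about 25% in these data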;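 also: 0% = plate neutral control median and 100% = total signal loss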
The depositor's hits bear a star; ? = inconclusive; . = not tested or not shown; ! = a repeat was not active.

SMILES	RAD54 branch	RAD52 anneal inh	Ecoli rRNA inh	E-selectin induc	INS-1E GSIS act	MLL AF4-AF9 inh
C[C@H](NC(=O)[C@H]1[C@H](CO)[C@H]2Cn3c(cccc3=O)[C@H]2N1CC1CCCC1)c1ccccc1	-8.1	7.5	5.9	0.0	24.3	-10.6
CC(C)(C)c1cc(=O)n2[nH]c(N)nc2n1	.	-3.5	10.1	.	9.8	-1.2
COc1ccc(Cl)cc1C(=O)Nc1cccc(-c2ccc3nncn3n2)c1	.	-14.6	5.5	.	43.0*	0.8
CC(C)(C)C(=O)OCc1nc(-c2ccc(Cl)cc2)cs1	-12.1	-13.9	-14.8	.	-17.1	-10.7
C[C@@H]1CN([C@H](C)CO)C(=O)c2cc(NC(=O)CCCCCC(=O)Nc3ccccc3N)ccc2O[C@@H]1CN(C)C(=O)Nc1ccc2c(c1)OCO2	4.6	2.2	4.6	100.0*	9.7	-0.3
CCC(=O)Nc1ccc2c(c1)C(=O)N(C)C[C@H](OC)[C@H](C)CN(CC1CCCCC1)[C@@H](C)CO2	1.5	15.7	-0.8	-0.3	23.0	0.0
CN(C)CCCN(C(=O)CCc1ccccc1)c1nc2ccc(Br)cc2s1	6.0	40.6	-56.5	.	22.8	26.2*
CNC[C@H]1OCCCC[C@@H](C)Oc2ccc(NS(=O)(=O)c3cn(C)cn3)cc2C(=O)N([C@@H](C)CO)C[C@H]1C	-15.6	.	3.3	0.0	20.4	.
COc1ccccc1-c1ccc2c(c1)O[C@H](CN(C)C(=O)c1ccccc1)[C@H](C)CN([C@@H](C)CO)S2(=O)=O	-11.7	26.2	-6.1	-0.3	-31.8	1.5
COc1ccc(Nc2nc(C)cc(C)c2C(N)=O)cc1	8.0	.	.	.	-0.9	.
CC(=O)N(C)C[C@H]1Oc2ncc(-c3ccccc3C)cc2C(=O)N([C@H](C)CO)C[C@H]1C	7.2	3.6	2.0	0.0	10.8	-2.1
O=C(c1ccc(F)cc1)N1C[C@@H]2N[C@H](C1)C2c1ccc(/C=C/c2ccccc2)cc1 (stereo partly specified)	.	65.1*	-62.4	0.0	119.2*!	?
COc1ccc2c3c(n(C)c2c1)[C@@H](CO)NCC31CN(Cc2cc(-c3ccccc3)on2)C1	.	32.7	0.1	-0.6	0.9	4.9
CC(=O)Nc1ccc(S(=O)(=O)NC2=C(N3CCN(Cc4ccccc4)CC3)C(=O)c3ccccc3C2=O)cc1	-7.3	1.8	-26.2	-0.3	-4.7	40.6*
O=C(O)c1cc(/C=C/c2ccc(N3CCOCC3)c([N+](=O)[O-])c2)nc2ccccc12	-0.7	0.5	-1.8	-0.1	24.5	-8.4
COc1ccc(CN2C(=O)c3ccccc3C2c2nnnn2Cc2ccccc2)cc1OC (stereo unspecified)	.	-9.2	-5.7	4.0	13.7	2.1
CCC(=O)NC(=S)Nc1ccc(NC(=O)c2ccccc2[N+](=O)[O-])cc1	-3.6	2.7	-22.5*	.	16.6	-1.5
COc1ccc(-n2c(SCC(=O)c3c(N)n(C)c(=O)n(C)c3=O)nc3ccccc32)cc1	-3.0	.	.	.	.	.
COc1ccc(-c2nnc(SCC(=O)N3CCCCC3)o2)cc1OC	1.7	-9.0	2.5	0.0	4.1	-2.5
COc1ccccc1/C=N/Nc1cc(C)nc(N2CCOCC2)n1	1.3	-3.1	.	.	.	1.9
O=C(NCc1ccc(Cl)cc1Cl)C1CC(=O)N(Cc2ccccc2)C1 (stereo unspecified)	.	-5.8	-22.8*	3.0	-13.1	0.2
C[C@H]1CCCCO[C@@H](CN(C)C)[C@@H](C)CN([C@@H](C)CO)C(=O)c2cc(NC(=O)CCCN(C)C)ccc2O1	4.1	-5.3	-0.8	0.0	15.7	-2.2
CCCCN(CC)CCCNC(=O)c1cc2cc3ccc(OC)cc3nc2o1	41.7	.	.	.	.	.
CC(NC(=O)COC(=O)C1CCN(c2ccc(C(F)(F)F)cn2)CC1)c1ccc(Br)cc1 (stereo unspecified)	-5.7	-18.1	-24.4*	.	-14.9	-14.1
COc1ccccc1C#Cc1ccc([C@H]2[C@@H](CO)N3CCCCN(C(=O)C4CCCC4)C[C@@H]23)cc1	-7.7	30.1	.	.	.	-2.9
SMILES	RAD54 branch	RAD52 anneal inh	Ecoli rRNA inh	E-selectin induc	INS-1E GSIS act	MLL AF4-AF9 inh
O=c1[nH]c2ccccc2cc1CN(CC1CCCO1)S(=O)(=O)c1ccc(Cl)cc1 (stereo unspecified)	1.1	-6.8	-8.4	.	-1.1	-2.7
CCOC(=O)N1CCN(S(=O)(=O)c2ccc(C(=O)N(CCCN(C)C)c3nc4c(C)c(C)ccc4s3)cc2)CC1	17.3	32.9	-5.7	0.8	-43.6	26.0*
CN1CCN(c2nc(-c3cccnc3)nc3scc(-c4ccccc4)c23)CC1	30.1	-7.8	-21.7*	-2.3	-0.3	2.3
C[C@@H]1CCCCO[C@@H](CN(C)C(=O)Cc2ccccc2)[C@@H](C)CN([C@@H](C)CO)C(=O)c2cc(NS(=O)(=O)c3ccccc3)ccc2O1	-2.9	0.3	-1.3	-0.2	-28.9	-0.5
Cc1noc(C)c1NC(=O)Nc1ccc2c(c1)C(=O)N(C)[C@H]1CC[C@@H](CC(=O)N(C)C)O[C@@H]1CO2	3.2	1.8	3.4	-0.1	0.7	-0.6
CC(=O)c1c(COC(=O)c2ccc(C)cc2)nc2ccccc2[n+]1[O-]	5.1	-11.5	14.7	0.1	.	0.8
Oc1ccc(Cl)cc1CNCc1cccc2ccccc12	5.6	-11.1	-23.5*	-0.1	-16.3	-7.6
C[C@@H]1CN([C@@H](C)CO)C(=O)Cc2cc(NC(=O)CCCCCC(=O)Nc3ccccc3N)ccc2O[C@@H]1CN(C)C(=O)Nc1ccc2c(c1)OCO2	-0.1	0.4	3.1	181.2*	14.2	3.3
COCC(=O)N(C)C[C@H]1Oc2cc(-c3ccc(C#N)cc3)ccc2S(=O)(=O)N([C@H](C)CO)C[C@@H]1C	.	.	-2.0	0.1	1.5	.
CC(C)=CCC[C@H](C)C[C@@H]1Cc2[nH]c(=S)[nH]c(=O)c2[C@@H](c2ccc(F)cc2)O1	.	4.2	-7.8	0.6	255.1*	0.1
COc1ccc(NC(=O)CC2C(=O)N(c3ccc(OC)cc3)C(=S)N2NC(=O)c2cccc(F)c2)cc1 (stereo unspecified)	.	.	.	2.6	-6.1	.
C=CCN1C(=O)CSc2ccc(C(=O)OCC)cc21	6.6	.	.	.	68.6*	.
Cc1cccc(-c2nc(NCCCN3CCOCC3)c3ccccc3n2)c1	31.2	.	.	.	.	.
O=C(C1CCCCC1)N1C[C@@H]2N[C@H](C1)C2c1ccc(-c2ccccc2F)cc1 (stereo partly specified)	.	57.1*!	-56.4	0.0	-9.4	-7.2
NNC(=O)CSCc1nc(-c2ccc(Cl)cc2)cs1	2.1	-9.9	-27.4*	6.7	-9.6	0.3
C[C@@H]1CN([C@@H](C)CO)C(=O)c2cc(NC(=O)NC3CCCCC3)ccc2O[C@@H](C)CCCCO[C@@H]1CN(C)C(=O)c1ccccc1	-0.2	8.6	-4.9	-0.1	-14.5	2.5
Cc1ccc(S(=O)(=O)Nc2cccc3c2O[C@@H](CN(C)Cc2ccc(C(=O)O)cc2)[C@@H](C)CN([C@@H](C)CO)C3=O)cc1	9.3	-15.4	-0.1	0.0	19.5	-0.7
CC(C)Cn1nc(NC(=O)c2ccco2)c2cc3ccccc3nc21	.	-54.5	-0.2	.	73.5*	-14.1
CN(C)c1cc(NC(=O)CN2CCCC2)c2ccccc2n1	78.5*	36.1	-1.2	.	.	0.4

Screening results (PubChem)
